Assay results published in ChEMBL document CHEMBL2163188, “Discovery of piragliatin--first glucokinase activator studied in type 2 diabetic patients” (J Med Chem, 2012).
The source made the active and inactive calls. No cut-off for these calls is given here.

Columns and labels:
[1] = target: T1, Hexokinase-4 (Homo sapiens) (UniProt P35557); experiment: Activation of human recombinant glucokinase assessed as concentration required for 1.5 fold increase in enzymatic activity
T1 sequence (whole entry): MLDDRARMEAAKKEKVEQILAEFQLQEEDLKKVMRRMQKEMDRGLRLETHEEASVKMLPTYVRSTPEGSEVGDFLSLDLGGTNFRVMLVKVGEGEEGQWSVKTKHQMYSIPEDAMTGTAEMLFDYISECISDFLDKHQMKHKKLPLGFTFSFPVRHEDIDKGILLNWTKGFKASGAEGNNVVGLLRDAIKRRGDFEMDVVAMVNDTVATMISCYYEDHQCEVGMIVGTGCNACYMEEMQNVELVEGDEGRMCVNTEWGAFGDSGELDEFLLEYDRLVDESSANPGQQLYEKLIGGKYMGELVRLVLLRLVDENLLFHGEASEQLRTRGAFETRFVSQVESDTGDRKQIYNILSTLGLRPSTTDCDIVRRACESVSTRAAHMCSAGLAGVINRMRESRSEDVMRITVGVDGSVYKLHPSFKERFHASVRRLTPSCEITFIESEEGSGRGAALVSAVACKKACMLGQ
How it was run: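 Human recombinant GK; activator at fixed concentrations from ∼0.010 to 30 μM, each in duplicate, with glucose held at 5 mM. SC1.5 is the activator concentration giving a 1.5-fold rise in enzymatic activity over untreated GK. Assay CV was about 15%.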

Mus musculus = experiment: Antidiabetic activity in po dosed DIO C57Bl/6J mouse assessed as reduction of fasting and postprandial glucose level administered 1 hr before glucose challenge by OGTT; assay type: functional, organism-based
How it was run: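 Male DIO C57Bl/6J mice were fasted overnight and dosed orally at 5, 10 or 15 mg/kg in Gelucire44/14:ethanol:PEG400 (4:66:30 v/w/v). An oral glucose challenge of 1 g/kg followed 1 h later. Tail-snip blood glucose was read on a YSI analyzer up to 120 min. Food was withheld throughout; n = 6 per time point; means ± SD; Student's t test.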

- Activity [1]: 0.14 µM
Compound: CS(=O)(=O)c1ccc([C@@H](CC2CCCC2)C(=O)Nc2cnccn2)cc1Cl
- Activity (Mus musculus): Active
